The values below come from ChEMBL document CHEMBL1157337, “Interference by naturally occurring fatty acids in a noncellular enzyme-based aromatase bioassay” (J Nat Prod, 2006).

SMILES strings stand for the structures.

For assay [1], the target named is T1, Aromatase (Homo sapiens, UniProt P11511).
T1 sequence (P11511 whole entry): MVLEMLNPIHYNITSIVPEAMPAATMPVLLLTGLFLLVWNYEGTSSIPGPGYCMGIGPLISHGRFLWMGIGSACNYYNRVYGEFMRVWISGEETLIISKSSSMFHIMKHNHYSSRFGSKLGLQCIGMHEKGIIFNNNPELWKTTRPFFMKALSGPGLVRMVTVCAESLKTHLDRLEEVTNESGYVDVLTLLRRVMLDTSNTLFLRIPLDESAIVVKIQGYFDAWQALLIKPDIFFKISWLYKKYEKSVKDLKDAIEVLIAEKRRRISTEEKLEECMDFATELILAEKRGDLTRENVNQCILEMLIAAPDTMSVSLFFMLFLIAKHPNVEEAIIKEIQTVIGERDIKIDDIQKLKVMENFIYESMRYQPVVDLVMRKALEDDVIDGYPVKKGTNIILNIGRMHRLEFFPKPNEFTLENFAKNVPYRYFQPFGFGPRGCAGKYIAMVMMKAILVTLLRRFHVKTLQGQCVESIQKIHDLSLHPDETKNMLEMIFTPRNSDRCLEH
Kind of assay: Inhibition of aromatase in human placental microsomes at 20 ug/ml by radiometric method relative to control. Set-up: species or system Placenta; scale not given: the % may be the effect or the level left. The conditions noted are these: read-out: Activity. Summed up:
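Human term placental microsomes (50 µg) with sample at 20 µg/mL, 100 nM [1β-3H]androstenedione, 0.1 M K phosphate pH 7.0, 5% propylene glycol, NADPH-regenerating system; 37 °C, 15 min, CHCl3 quench and extraction; aqueous 3H2O counted; triplicate.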

Assay [2] deals with T1, Aromatase. Nature of the assay: Inhibition of aromatase in human placental microsomes by radiometric method. More on the design: species or system Placenta. In outline:
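Placental microsomal aromatase (50 µg), 100 nM [1β-3H]androstenedione, pH 7.0 phosphate buffer, 5% propylene glycol, NADPH-regenerating system, 37 °C for 15 min; 3H2O in the aqueous phase counted after CHCl3 extraction, boiled-enzyme background. Eight inhibitor concentrations spanning 1–100 µM; IC50 by nonlinear regression.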

The target of assay [3] is T1, Aromatase. Kind of assay: Inhibition of aromatase in human SKBR3 cells at 100 uM relative to control. The assay is classed as cell-based. More on the design: scale not given: the % may be the effect or the level left. The settings on record: SK-BR-3, human; read-out: Activity. Summed up: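 Test agents at 100 µM on aromatase-overexpressing SK-BR-3 cells in T-25 flasks, serum-free DMEM/F12 with albumin/transferrin/insulin, triplicate, 24 h exposure (0.1% DMSO negative control, 10 nM letrozole positive control). Medium replaced with 50 nM androstenedione plus 2 µCi [1β-3H]androstenedione, 6 h; released 3H2O scintillation-counted, corrected for blanks and DNA-based cell count; percent control activity.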

Assay [4] concerns the target T1, Aromatase. Nature of the assay: Inhibition of aromatase in human SKBR3 cells at 10 nM relative to control. The assay is classed as cell-based. More on the design: scale not given: the % may be the effect or the level left. The conditions noted are these: SK-BR-3, human; read-out: Activity. In outline: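 SK-BR-3 human breast cancer cells (aromatase-overexpressing), grown subconfluent in T-25 flasks, medium switched to serum-free DMEM/F12 with albumin, transferrin, insulin; treated in triplicate 24 h (0.1% DMSO negative control). Then 50 nM androstenedione plus 2 µCi [1β-3H]androstenedione for 6 h; 3H2O counted after TCA, CHCl3 and charcoal cleanup; normalized to DNA-determined cell number, expressed as percent control activity.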

In the case of `CCCCC/C=C\C/C=C\C/C=C\C/C=C\CCCC(=O)O` [ARACHIDONIC ACID], the activity at 20 µg/mL at Aromatase [1] came to 11.5%. For the same compound, on Aromatase [2], 28.2 µM corresponded to half-maximal inhibition (IC50). Also, on Aromatase [3], the activity at 100 µM was 147%.

Consider `CC/C=C\C/C=C\C/C=C\C/C=C\C/C=C\C/C=C\CCC(=O)O` [DOCONEXENT], for which, on Aromatase [1], the activity at 20 µg/mL is 12.4%. Moreover, half-maximal inhibition against Aromatase [2] (IC50) was put at 33.2 µM. On Aromatase [3], the activity at 100 µM was 98.2%.

In the case of `CC/C=C\C/C=C\C/C=C\C/C=C\C/C=C\CCCCCC(=O)O` [DOCOSAPENTAENOIC ACID], the activity at 20 µg/mL on Aromatase [1] came out at 15.7%. Further, at Aromatase [2], the IC50 (as a rule, the point on the concentration scale where inhibition reaches its midpoint) turned out to be 16.8 µM. Besides, the activity at 100 µM on Aromatase [3] was 94.4%.

On to `CC/C=C\C/C=C\C/C=C\C/C=C\C/C=C\CCCC(=O)O` [ICOSAPENT], for which the activity at 20 µg/mL at Aromatase [1] is 30.2%. The same compound registered an IC50 against Aromatase [2] of 53.2 µM. In addition, the activity at 100 µM on Aromatase [3] is 138%.

On to `N#Cc1ccc(C(c2ccc(C#N)cc2)n2cncn2)cc1` [LETROZOLE], for which the activity at 0.01 µM on Aromatase [4] turned out to be 3.9%.

Turning to `CCCCC/C=C\C/C=C\CCCCCCCC(=O)O` [LINOLEIC ACID], the activity at 20 µg/mL on Aromatase [1] was 22.5%. On Aromatase [2], the concentration for half-maximal inhibition (IC50) is 48 µM. In addition, the activity at 100 µM at Aromatase [3] worked out at 148%.

Take `CC/C=C\C/C=C\C/C=C\CCCCCCCC(=O)O` [LINOLENIC ACID]: on Aromatase [1], the activity at 20 µg/mL was 49.5%. Also, the midpoint of inhibition at Aromatase [2], the IC50, lay at 44.2 µM. The activity at 100 µM at Aromatase [3] came to 92.8%.

In the case of `CCCCCCCCCCCCCC(=O)O` [MYRISTIC ACID], the activity at 20 µg/mL on Aromatase [1] came out at 66.7%.

With `CCCCCCCC/C=C\CCCCCCCC(=O)O` [OLEIC ACID], at Aromatase [1], the activity at 20 µg/mL worked out at 19.5%. This compound also registered an IC50 against Aromatase [2] of 32.7 µM. Further, the activity at 100 µM at Aromatase [3] stood at 99.3%.

Consider `CCCCCCCCCCCCCCCC(=O)O` [PALMITIC ACID], for which the activity at 20 µg/mL at Aromatase [1] is 83.2%.

As to `CCCCCCCCCCCCCCC(=O)O` [PENTADECANOIC ACID], the activity at 20 µg/mL at Aromatase [1] was found to be 76.2%.

As to `CCCCCCCCCCCCCCCCCC(=O)O` [STEARIC ACID], the activity at 20 µg/mL at Aromatase [1] is 89.4%.
